An excerpt weighted towards active compounds, which were near 9.2% of everything screened.
Dynein transport: dynein cargo transport inhibition. 3617.4 mouse cells, GR-EGFP nuclear translocation imaging; test concentration mostly 20 µM; stimulated with dexamethasone, 1 µM; active compounds read low. z-score, hits read low. 220,000 tested, 0.47% active;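 active = plate z-score of nuclear minus cytoplasmic receptor signal below a set negative limit, without overly bright fluorescence or cell loss, cut at about -3.5 in these data, passing the limit was not always enough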;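 also: z-score of nuclear minus cytoplasmic ring GR-EGFP intensity difference per well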
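Buffer or medium: tet-free medium with charcoal-stripped serum / Also added: dexamethasone agonist, 1.0 µM final, for 30 min / Timing: induction 48 h, compound 1 h, agonist 30 min / Measured by: high-content fluorescence imaging after fixation / Read-out: nuclear-to-cytoplasmic GR-EGFP distribution per well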
PTEN del growth: suppresses growth of cells with PTEN deletion | viability, % at 10 µM | 140,000 tested, 1.2% active | HCT116 PTEN-null viability, CellTiter-Glo, 60 h; active compounds read low | AID 827;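 active = viability at or below a set limit, 4 SD under the median of all tested compounds, cut at about 3.7% in these data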;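 also: PTEN knockout HCT116 line with beta catenin targeted HCT116 as companion control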
Lmaj promast: inhibitors of Leishmania major promastigote growth; Leishmania major promastigotes, resazurin fluorescence viability; inhibition, % at 10 µM; 200,000 tested, 9% active; AID 1063; in the data active = inhibition above about 50%;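 also: promastigotes grown with compound for 44 hours at 28 °C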
bCat KO growth: beta-catenin-lacking colon tumor cell growth suppression | HCT116 beta-catenin knockout viability, CellTiter-Glo, 60 h; active compounds read low | viability, % at 10 µM | 140,000 tested, 1.5% active;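 active = viability at or under a set limit, the compound median less 4 SD, cut at about 6% in these data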;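 also: 0% = Hyamine 1622 control at 20 µM and 100% = untreated cell control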
Autophagy mod: autophagy modulation, high-content screen. MEF GFP-LC3 puncta imaging; test concentration mostly 10 µM. calls only at 10 µM (by protocol). 190,000 tested, 0.98% active. AID 463193;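 active = percentage of spot-positive cells more than 3 SD above its plate mean, without a fluorescence outlier flag or 80% toxicity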;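 also: spot-positive cell cutoff set from DMSO-treated cells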
An asterisk follows results filed as active; i = inactive; . = no result shown; + = active, no number.

SMILES	Dynein transport	PTEN del growth	Lmaj promast	bCat KO growth	Autophagy mod
COc1cccc(CC2(CO)CCN(Cc3cnc(N4CCOCC4)s3)CC2)c1	0.68	.	-2	.	i
COc1cccc(C(=O)N/N=C/C(Br)=C/c2ccccc2)c1	-0.79	1.7*	48	2.8*	i
CC(=O)C(Cc1ccccc1)NC(=O)CN1CCN(Cc2ccccc2)CC1 (stereo not drawn)	0.1	.	65*	.	i
COc1ccc(NC(=O)CN2CCN(c3ccccc3F)CC2)cc1	-0.96	94	-5	100	i
N#Cc1ccsc1NC(=O)CN1CCN(S(=O)(=O)c2ccc3ccccc3c2)CC1	-0.58	87	65*	85	i
Clc1nnc(N/N=C/c2ccccc2)c2ccccc12	1.4	75	0	77	i
COc1cccc(N2CCN(CC(=O)c3c[nH]c4ccc(OC)cc34)CC2C)c1 (stereo not drawn)	-1	59	73*	58	i
CC1(c2ccccn2)Nc2ccccc2-c2nc3ccccc3n21 (stereo not drawn)	1.9	69	53*	71	i
CCOC(=O)C1CCCCN1Cc1cn[nH]c1-c1ccc(F)cc1F (stereo not drawn)	0.31	.	1	.	i
CC(/C=C/c1ccc(OCc2ccccc2)cc1)=N\O	-0.027	85	83*	72	i
CC1=NN(c2ccccc2)C(=O)/C1=C\c1cc(C)n(C)c1C	2	.	.	.	.
C=CCn1c(SCC2CCCCO2)nc2sc(CC)cc2c1=O (stereo not drawn)	0.7	.	.	.	.
O=C(Nc1nccs1)c1cn(-c2ccccc2)nc1-c1ccncc1	-0.43	.	5	.	i
COc1cc(/C=N/Nc2ccc3ccccc3c2)ccc1OC(=O)c1ccco1	-0.44	80	88*	78	i
Fc1ccc(NC(=S)N2CCCC2)cc1	-0.48	.	35	.	i
Clc1cccc(Cl)c1COn1nnc2ccccc21	0.79	19	-2	14	i
Cn1cc(-c2cc(C(=O)O)on2)cn1	0.39	.	.	.	.
COc1ccc(OC)c(CN2CCC(CO)(CCOc3ccccc3)CC2)c1	2.6	.	14	.	i
N#C/C(=C\c1cn(Cc2ccccc2)c2ccccc12)C(=O)NCc1ccco1	0.48	90	51*	100	i
O=C(Nc1ccc(F)cc1)Nc1ccc(N2CCCC2)c(S(=O)(=O)Nc2ccccc2Cl)c1	0.68	1.9*	98*	2.8*	i
CCOC(=O)c1ccc(NC(=O)COc2ccc(CNCCO)cc2OCC)cc1	-0.34	.	32	.	i
COc1cccc(/C=C/C(=O)OCC(=O)NCc2ccco2)c1	-0.8	98	-4	103	i
COc1ccc2c(c1)CC/C(=C/c1ccncc1)C2=O	-2	17	75*	14	i
CN1CCN(NS(=O)(=O)c2ccc(Cl)s2)CC1	1.1	97	55*	92	i
O=C(Cn1cnc2ccccc21)N/N=C/c1ccccn1	0.32	88	-5	94	i
SMILES	Dynein transport	PTEN del growth	Lmaj promast	bCat KO growth	Autophagy mod
N#C/C(=C\c1ccc([N+](=O)[O-])o1)c1nc2ccccc2[nH]1	11	0.6*	100*	0.7*	i
Cc1c(NC2=CC(=O)CCC2)c(=O)n(-c2ccccc2)n1C	0.82	.	3	.	i
COCCCN=C1NN=C(c2cc(C)n(Cc3ccccc3Cl)c2C)CS1	0.1	.	7	.	+
COc1cccc(Cn2cc(N)cn2)c1	0.95	.	98*	.	i
O=S(=O)(c1cnc(Cl)c(Cl)c1)N1CCc2ccccc21	-4.3*	.	.	.	.
COc1ccccc1N1CCN(S(=O)(=O)c2cc(C(F)(F)F)cc(C(F)(F)F)c2)CC1	-1.4	.	.	.	.
O=C(NCCCn1ccnc1)c1sc2cccc(F)c2c1Cl	-0.89	94	78*	90	i
Clc1ccc(/C=C/c2nc3ccccc3[nH]2)cc1	.	45	31	41	i
O=C(CSc1nnc2c3ccccc3c3ccccc3c2n1)Nc1ccccc1	-0.8	35	97*	38	+
CCCN(CCC)S(=O)(=O)c1ccc(C(=O)Nc2nnc(CSC)o2)cc1	0.46	24	-3	36	i
Cn1c(CC(=O)NCCO)c(Sc2ccccc2)c2ccccc21	-0.51	94	-1	91	i
COc1ccc(C(=O)CC(Nc2ccc([N+](=O)[O-])cc2)c2ccc(Cl)cc2)cc1 (stereo not drawn)	0.26	10	31	17	i
Cn1cc(CN2CCCC(C(=O)c3nccn3C)C2)c(-c2cccc(Cl)c2)n1 (stereo not drawn)	-1.1	.	5	.	i

Screening data from PubChem BioAssay.
